Converted amounts (≈) assume the structure as drawn.
Columns and labels:
Format in all cases: functional
Pseudomonas aeruginosa = experiment: Antibacterial activity against Pseudomonas aeruginosa ATCC 27853 by broth microdilution method
How it was run: (§1)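 MICs were determined by broth microdilution following CLSI recommendations, with clarithromycin and telithromycin run as reference antibiotics.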

Moraxella catarrhalis [1] = experiment: Antibacterial activity against clarithromycin-resistant Moraxella catarrhalis 12-2 by broth microdilution method
How it was run: (§2)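 MIC values were determined by broth microdilution following Clinical and Laboratory Standards Institute (CLSI) recommendations.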

Streptococcus pyogenes [2] = experiment: Antibacterial activity against methicillin-resistant Streptococcus pyogenes 12-1 by broth microdilution method; how it was run: as §2
Klebsiella pneumoniae = experiment: Antibacterial activity against extended spectrum beta-lactamases producing Klebsiella pneumoniae ATCC 700603 by broth microdilution method; how it was run: as §1
Escherichia coli = experiment: Antibacterial activity against extended spectrum beta-lactamases non-producing Escherichia coli ATCC 25922 by broth microdilution method; how it was run: as §1
Streptococcus pyogenes [3] = experiment: Antibacterial activity against […] Streptococcus pyogenes 12-8 by broth microdilution method; how it was run: as §1
[4] = system: Staphylococcus epidermidis; experiment: Antibacterial activity against methicillin-sensitive Staphylococcus epidermidis ATCC 12228 by broth microdilution method; how it was run: as §1
Moraxella catarrhalis [5] = experiment: Antibacterial activity against clarithromycin-sensitive Moraxella catarrhalis 12-1 by broth microdilution method; how it was run: as §1
[6] = system: Staphylococcus epidermidis; experiment: Antibacterial activity against methicillin-resistant Staphylococcus epidermidis 13-3 by broth microdilution method; how it was run: as §2
Staphylococcus aureus [7] = experiment: Antibacterial activity against methicillin-resistant Staphylococcus aureus ATCC 33591 by broth microdilution method; how it was run: as §2
Staphylococcus aureus [8] = experiment: Antibacterial activity against methicillin-sensitive Staphylococcus aureus ATCC 29213 by broth microdilution method; how it was run: as §1
Staphylococcus aureus [9] = experiment: Antibacterial activity against methicillin-sensitive Staphylococcus aureus 11B122 by broth microdilution method; how it was run: as §1
Streptococcus pneumoniae [10] = experiment: Antibacterial activity against erythromycin-resistant Streptococcus pneumoniae 11 J011 by broth microdilution method; how it was run: as §2
Haemophilus influenzae [11] = experiment: Antibacterial activity against azithromycin-resistant Haemophilus influenzae 11Q373 by broth microdilution method; how it was run: as §2
[12] = system: Staphylococcus epidermidis; experiment: Antibacterial activity against methicillin-sensitive Staphylococcus epidermidis 11X315 by broth microdilution method; how it was run: as §2
[13] = system: Staphylococcus epidermidis; experiment: Antibacterial activity against methicillin-resistant Staphylococcus epidermidis 11C176 by broth microdilution method; how it was run: as §2
Staphylococcus aureus [14] = experiment: Antibacterial activity against methicillin-resistant Staphylococcus aureus 11B117 by broth microdilution method; how it was run: as §2
Streptococcus pyogenes [15] = experiment: Antibacterial activity against erythromycin-sensitive Streptococcus pyogenes 11L264 by broth microdilution method; how it was run: as §1
Haemophilus influenzae [16] = experiment: Antibacterial activity against azithromycin-sensitive Haemophilus influenzae 11P042 by broth microdilution method; how it was run: as §1
Streptococcus pneumoniae [17] = experiment: Antibacterial activity against erythromycin-sensitive Streptococcus pneumoniae 11G364 by broth microdilution method; how it was run: as §1
Streptococcus pyogenes [18] = experiment: Antibacterial activity against erythromycin-resistant Streptococcus pyogenes 11 N369 by broth microdilution method; how it was run: as §2

CC[C@H]1OC(=O)[C@H](C)C(=O)[C@H](C)[C@@H](O[C@@H]2O[C@H](C)C[C@H](N(C)C)[C@H]2O)[C@](C)(OC)C[C@@H](C)C(=O)[C@H](C)[C@H]2N(CC/C=C/c3cncc4cc(C)ccc34)C(=O)O[C@]12C
MIC (Pseudomonas aeruginosa): 64 µg/mL (≈ 79.2 µM)
MIC (Moraxella catarrhalis [1]): 32 µg/mL (≈ 39.6 µM)
MIC (Streptococcus pyogenes [2]): 64 µg/mL (≈ 79.2 µM)
MIC (Klebsiella pneumoniae): > 256 µg/mL
MIC (Escherichia coli): 64 µg/mL (≈ 79.2 µM)
MIC (Streptococcus pyogenes [3]): 0.015 µg/mL (≈ 0.0186 µM)
MIC [4]: 0.06 µg/mL (≈ 0.0743 µM)
MIC (Moraxella catarrhalis [5]): 0.015 µg/mL (≈ 0.0186 µM)
MIC [6]: 128 µg/mL (≈ 158 µM)
MIC (Staphylococcus aureus [7]): 64 µg/mL (≈ 79.2 µM)
MIC (Staphylococcus aureus [8]): 0.06 µg/mL (≈ 0.0743 µM)

CC[C@H]1OC(=O)[C@H](C)C(=O)[C@H](C)[C@@H](O[C@@H]2O[C@H](C)C[C@H](N(C)C)[C@H]2O)[C@](C)(OC)C[C@@H](C)C(=O)[C@H](C)[C@H]2N(CCCOc3ccc4cccnc4c3)C(=O)O[C@]12C
MIC (Pseudomonas aeruginosa): 32 µg/mL (≈ 40.1 µM)
MIC (Moraxella catarrhalis [1]): 64 µg/mL (≈ 80.2 µM)
MIC (Streptococcus pyogenes [2]): > 256 µg/mL
MIC (Klebsiella pneumoniae): 128 µg/mL (≈ 160 µM)
MIC (Escherichia coli): 16 µg/mL (≈ 20.1 µM)
MIC (Streptococcus pyogenes [3]): 0.015 µg/mL (≈ 0.0188 µM)
MIC [4]: 0.03 µg/mL (≈ 0.0376 µM)
MIC (Moraxella catarrhalis [5]): 0.015 µg/mL (≈ 0.0188 µM)
MIC [6]: > 256 µg/mL
MIC (Staphylococcus aureus [7]): 256 µg/mL (≈ 321 µM)
MIC (Staphylococcus aureus [8]): 0.015 µg/mL (≈ 0.0188 µM)

CC[C@H]1OC(=O)[C@H](C)C(=O)[C@H](C)[C@@H](O[C@@H]2O[C@H](C)C[C@H](N(C)C)[C@H]2O)[C@](C)(OC)C[C@@H](C)C(=O)[C@H](C)[C@H]2N(CCCSc3cnc4ccccc4c3)C(=O)O[C@]12C
MIC (Staphylococcus aureus [9]): 0.125 µg/mL (≈ 0.154 µM)
MIC (Streptococcus pneumoniae [10]): 0.125 µg/mL (≈ 0.154 µM)
MIC (Haemophilus influenzae [11]): 32 µg/mL (≈ 39.3 µM)
MIC [12]: 0.125 µg/mL (≈ 0.154 µM)
MIC [13]: 0.125 µg/mL (≈ 0.154 µM)
MIC (Staphylococcus aureus [14]): > 64 µg/mL
MIC (Streptococcus pyogenes [15]): 0.016 µg/mL (≈ 0.0197 µM)
MIC (Haemophilus influenzae [16]): 16 µg/mL (≈ 19.7 µM)
MIC (Streptococcus pneumoniae [17]): 0.008 µg/mL (≈ 0.00983 µM)
MIC (Streptococcus pyogenes [18]): 0.5 µg/mL (≈ 0.614 µM)

CC[C@H]1OC(=O)[C@H](C)C(=O)[C@H](C)[C@@H](O[C@@H]2O[C@H](C)C[C@H](N(C)C)[C@H]2O)[C@](C)(OC)C[C@@H](C)C(=O)[C@H](C)[C@H]2N(CCCNc3cnc4ccccc4c3)C(=O)O[C@]12C
MIC (Staphylococcus aureus [9]): 0.5 µg/mL (≈ 0.627 µM)
MIC (Streptococcus pneumoniae [10]): 0.5 µg/mL (≈ 0.627 µM)
MIC (Haemophilus influenzae [11]): 8 µg/mL (≈ 10 µM)
MIC [12]: 0.5 µg/mL (≈ 0.627 µM)
MIC [13]: 0.5 µg/mL (≈ 0.627 µM)
MIC (Staphylococcus aureus [14]): > 64 µg/mL
MIC (Streptococcus pyogenes [15]): 0.031 µg/mL (≈ 0.0389 µM)
MIC (Haemophilus influenzae [16]): 8 µg/mL (≈ 10 µM)
MIC (Streptococcus pneumoniae [17]): 0.016 µg/mL (≈ 0.0201 µM)
MIC (Streptococcus pyogenes [18]): 64 µg/mL (≈ 80.3 µM)

CC[C@H]1OC(=O)[C@H](C)C(=O)[C@H](C)[C@@H](O[C@@H]2O[C@H](C)C[C@H](N(C)C)[C@H]2O)[C@](C)(OC)C[C@@H](C)C(=O)[C@H](C)[C@H]2N(CC/C=C/c3cncc4ccc(-c5ccccc5)cc34)C(=O)O[C@]12C
MIC (Pseudomonas aeruginosa): > 256 µg/mL
MIC (Moraxella catarrhalis [1]): 2 µg/mL (≈ 2.3 µM)
MIC (Streptococcus pyogenes [2]): 8 µg/mL (≈ 9.19 µM)
MIC (Klebsiella pneumoniae): > 256 µg/mL
MIC (Escherichia coli): > 256 µg/mL
MIC (Streptococcus pyogenes [3]): 0.125 µg/mL (≈ 0.144 µM)
MIC [4]: 0.5 µg/mL (≈ 0.575 µM)
MIC (Moraxella catarrhalis [5]): 0.125 µg/mL (≈ 0.144 µM)
MIC [6]: 8 µg/mL (≈ 9.19 µM)
MIC (Staphylococcus aureus [7]): 4 µg/mL (≈ 4.6 µM)
MIC (Staphylococcus aureus [8]): 1 µg/mL (≈ 1.15 µM)

CC[C@H]1OC(=O)[C@H](C)C(=O)[C@H](C)[C@@H](O[C@@H]2O[C@H](C)C[C@H](N(C)C)[C@H]2O)[C@](C)(OC)C[C@@H](C)C(=O)[C@H](C)[C@H]2N(CCCCn3cnc(-c4cccnc4)c3)C(=O)O[C@]12C [TELITHROMYCIN]
MIC (Staphylococcus aureus [9]): 0.062 µg/mL (≈ 0.0764 µM)
MIC (Streptococcus pneumoniae [10]): 0.031 µg/mL (≈ 0.0382 µM)
MIC (Haemophilus influenzae [11]): 4 µg/mL (≈ 4.93 µM)
MIC (Pseudomonas aeruginosa): 32 µg/mL (≈ 39.4 µM)
MIC (Moraxella catarrhalis [1]): > 256 µg/mL
MIC [12]: 0.062 µg/mL (≈ 0.0764 µM)
MIC [13]: 0.031 µg/mL (≈ 0.0382 µM)
MIC (Staphylococcus aureus [14]): > 64 µg/mL
MIC (Streptococcus pyogenes [2]): > 256 µg/mL
MIC (Klebsiella pneumoniae): 64 µg/mL (≈ 78.8 µM)
MIC (Escherichia coli): 8 µg/mL (≈ 9.85 µM)
MIC (Streptococcus pyogenes [15]): 0.008 µg/mL (≈ 0.00985 µM)
MIC (Streptococcus pyogenes [3]): 0.03 µg/mL (≈ 0.0369 µM)
MIC (Haemophilus influenzae [16]): 1 µg/mL (≈ 1.23 µM)
MIC [4]: 0.015 µg/mL (≈ 0.0185 µM)
MIC (Moraxella catarrhalis [5]): 0.125 µg/mL (≈ 0.154 µM)
MIC (Streptococcus pneumoniae [17]): 0.016 µg/mL (≈ 0.0197 µM)
MIC [6]: > 256 µg/mL
MIC (Streptococcus pyogenes [18]): 0.125 µg/mL (≈ 0.154 µM)
MIC (Staphylococcus aureus [7]): > 256 µg/mL
MIC (Staphylococcus aureus [8]): 0.015 µg/mL (≈ 0.0185 µM)

CC[C@H]1OC(=O)[C@H](C)C(=O)[C@H](C)[C@@H](O[C@@H]2O[C@H](C)C[C@H](N(C)C)[C@H]2O)[C@](C)(OC)C[C@@H](C)C(=O)[C@H](C)[C@H]2N(CC/C=C/c3cnc4ccccc4c3)C(=O)O[C@]12C
MIC (Staphylococcus aureus [9]): 0.125 µg/mL (≈ 0.157 µM)
MIC (Streptococcus pneumoniae [10]): 0.031 µg/mL (≈ 0.039 µM)
MIC (Haemophilus influenzae [11]): 4 µg/mL (≈ 5.04 µM)
MIC [12]: 0.062 µg/mL (≈ 0.0781 µM)
MIC [13]: 0.062 µg/mL (≈ 0.0781 µM)
MIC (Staphylococcus aureus [14]): 64 µg/mL (≈ 80.6 µM)
MIC (Streptococcus pyogenes [15]): ≤ 0.004 µg/mL
MIC (Haemophilus influenzae [16]): 1 µg/mL (≈ 1.26 µM)
MIC (Streptococcus pneumoniae [17]): ≤ 0.004 µg/mL
MIC (Streptococcus pyogenes [18]): 0.25 µg/mL (≈ 0.315 µM)

CC[C@H]1OC(=O)[C@H](C)C(=O)[C@H](C)[C@@H](O[C@@H]2O[C@H](C)C[C@H](N(C)C)[C@H]2O)[C@](C)(OC)C[C@@H](C)C(=O)[C@H](C)[C@H]2N(CC/C=C/c3cncc4ccccc34)C(=O)O[C@]12C
MIC (Pseudomonas aeruginosa): 32 µg/mL (≈ 40.3 µM)
MIC (Moraxella catarrhalis [1]): 32 µg/mL (≈ 40.3 µM)
MIC (Streptococcus pyogenes [2]): 64 µg/mL (≈ 80.6 µM)
MIC (Klebsiella pneumoniae): 64 µg/mL (≈ 80.6 µM)
MIC (Escherichia coli): 16 µg/mL (≈ 20.2 µM)
MIC (Streptococcus pyogenes [3]): 0.015 µg/mL (≈ 0.0189 µM)
MIC [4]: 0.03 µg/mL (≈ 0.0378 µM)
MIC (Moraxella catarrhalis [5]): 0.015 µg/mL (≈ 0.0189 µM)
MIC [6]: 64 µg/mL (≈ 80.6 µM)
MIC (Staphylococcus aureus [7]): 64 µg/mL (≈ 80.6 µM)
MIC (Staphylococcus aureus [8]): 0.015 µg/mL (≈ 0.0189 µM)

— ChEMBL document CHEMBL4118285, “Synthesis and antibacterial activity of novel ketolides with 11,12-quinoylalkyl side chains” (2018)
